Legend:
[1] = target: Caspase-8 (Homo sapiens, UniProt Q14790); experiment: Inhibition of caspase 8
How it was run: (§1)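 Recombinant human caspase-1, -6 or -8 at 0.5 units per assay, preincubated 10 min at 37 °C with compound in DMSO at single doses from 5 pM to 500 µM. Fluorogenic AMC substrate then added at 10 µM final (caspase-1 Ac-YVAD-AMC, caspase-6 Ac-VEID-AMC, caspase-8 Ac-IETD-AMC) for a further 10 min. Read-out was AMC fluorescence. IC50 taken by nonlinear regression.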

[2] = target: T1, Caspase-1 (Homo sapiens, UniProt P29466); experiment: Inhibition of caspase 1; how it was run: as §1
T1 sequence (P29466 whole entry): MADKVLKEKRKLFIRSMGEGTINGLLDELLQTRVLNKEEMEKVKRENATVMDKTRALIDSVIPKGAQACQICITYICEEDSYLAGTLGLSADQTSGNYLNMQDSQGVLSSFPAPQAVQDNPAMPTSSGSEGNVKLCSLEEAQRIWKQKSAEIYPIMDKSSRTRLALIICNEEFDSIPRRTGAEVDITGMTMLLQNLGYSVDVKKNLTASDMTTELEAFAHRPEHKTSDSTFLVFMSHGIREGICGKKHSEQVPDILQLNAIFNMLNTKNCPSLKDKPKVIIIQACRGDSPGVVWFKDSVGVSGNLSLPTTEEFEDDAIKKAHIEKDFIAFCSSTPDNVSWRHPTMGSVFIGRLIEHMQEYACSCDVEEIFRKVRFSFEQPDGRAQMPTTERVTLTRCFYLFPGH

[3] = target: T2, Caspase-6 (Homo sapiens, UniProt P55212); experiment: Inhibition of caspase 6; how it was run: as §1
T2 sequence (P55212 whole entry): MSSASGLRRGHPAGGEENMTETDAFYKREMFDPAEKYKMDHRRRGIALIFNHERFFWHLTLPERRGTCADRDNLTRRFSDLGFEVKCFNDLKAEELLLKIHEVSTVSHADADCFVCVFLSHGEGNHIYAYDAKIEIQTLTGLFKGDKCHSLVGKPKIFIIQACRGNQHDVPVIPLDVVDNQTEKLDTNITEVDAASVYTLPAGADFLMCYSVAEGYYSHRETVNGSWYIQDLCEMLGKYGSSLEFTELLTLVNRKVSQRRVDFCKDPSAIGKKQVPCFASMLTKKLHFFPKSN

Measured: IC50

Caspase-8, sequence (Q14790 217-374 limits assumed): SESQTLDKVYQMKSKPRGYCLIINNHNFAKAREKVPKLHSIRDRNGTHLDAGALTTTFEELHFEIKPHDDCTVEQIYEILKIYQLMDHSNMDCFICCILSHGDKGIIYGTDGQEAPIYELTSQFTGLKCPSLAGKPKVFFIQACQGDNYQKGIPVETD
Caspase-8, sequence (Q14790 385-479 limits assumed): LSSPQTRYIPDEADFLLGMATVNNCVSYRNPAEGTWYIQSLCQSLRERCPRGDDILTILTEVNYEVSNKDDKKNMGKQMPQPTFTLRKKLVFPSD

CCC[CH2][Sn]([CH2]CCC)([CH2]CCC)[c]1ccc(CN2C(=O)C(=O)c3cc(S(=O)(=O)N4CCC[C@H]4COC)ccc32)cc1 [(S)-5-[1-(2-methoxymethylpyrrolidinyl)sulfonyl]-1-(4-(tributylstannyl)benzyl)isatin]
> 500 µM: all assays above

CCC[CH2][Sn]([CH2]CCC)([CH2]CCC)[c]1ccc(CN2C(=O)C(=O)c3cc(S(=O)(=O)N4CCC[C@H]4COc4ccccc4)ccc32)cc1 [(S)-5-[1-(2-phenoxymethylpyrrolidinyl)sulfonyl]-1-(4-(tributylstannyl)benzyl)isatin]
> 500 µM: all assays above
